{"data": "Assay results from different studies", "target": "Casein kinase II subunit alpha' (CSNK2A2, Homo sapiens, UniProt P19784)", "note": "Compare with care: the assays were run in different laboratories."}
{"Structure (SMILES)": "C[C@@H](c1ccc(-n2cnc3c(N)ncnc32)cc1)N1CCc2nn(C)c(Cc3ccccc3)c2C1=O", "test": "binding, competition with immobilised ligand", "setting": "0.1 µM", "remaining binding": "86%"}
{"Structure (SMILES)": "Cc1c(NC(=O)c2cc(C(N)=O)nc3cc(F)ccc23)c(C(F)(F)F)nn1Cc1ccc(C#N)cc1", "test": "cell-free assay, competition with immobilised ligand", "setting": "1 µM", "remaining binding": "100%"}
{"Structure (SMILES)": "Cc1cnn2ncc(-c3ccnc(N(C)C)n3)c2c1", "test": "binding", "setting": "1 µM", "remaining binding": "69%"}
{"Structure (SMILES)": "CCOCCn1cc(C(=O)Nc2ccc(-n3nc(-c4cccnc4)cc3C(F)(F)F)cn2)ccc1=O", "test": "cell-free assay, competition with immobilised ligand", "setting": "1 µM", "remaining binding": "100%"}
{"Structure (SMILES)": "C=CC(=O)N1CCC(C(=O)NCC(=O)N2CCN(c3nc(-c4cnc(N)nc4C(F)F)nc(N4CCOCC4)n3)CC2)CC1", "test": "binding, competition with immobilised ligand", "setting": "1 µM", "remaining binding": "100%"}
{"Structure (SMILES)": "COc1ccnn2ncc(-c3ccnc(N(C)C)n3)c12", "test": "binding", "setting": "1 µM", "remaining binding": "61%"}
{"Structure (SMILES)": "O=C(N1CCS(=O)(=O)CC1)N1C[C@H](c2ccc(OC(F)(F)F)cc2)C[C@H](c2nc(C3CC3)no2)C1", "test": "cell-free assay, competition with immobilised ligand", "setting": "1 µM", "remaining binding": "100%"}
{"Structure (SMILES)": "O=C(NCCCN1CCOCC1)c1ccc(Nc2ncc(Cl)c(-c3ccc(Cl)s3)n2)cc1", "test": "binding, competition with immobilised ligand", "setting": "1 µM", "remaining binding": "0.2%"}
{"Structure (SMILES)": "Nc1ncc2c(n1)-c1c([nH]c3ccc(C#CC4CC4)cc13)CCCC2", "test": "binding, competition with immobilised ligand", "setting": "1 µM", "remaining binding": "82%"}
{"Structure (SMILES)": "O=C(Nc1c[nH]nc1C(=O)NC1CCNCC1)c1cc(F)cc(F)c1", "test": "binding, competition with immobilised ligand", "setting": "1 µM", "remaining binding": "100%"}
{"Structure (SMILES)": "CN(CCCC(F)(F)F)c1nccc(-c2cnn3ncccc23)n1", "test": "binding", "setting": "1 µM", "remaining binding": "92%"}
{"Structure (SMILES)": "O=C(c1ccc(Nc2nccc(-c3cc4ccccc4s3)n2)cc1)N1CCC(N2CCCC2)CC1", "test": "binding, competition with immobilised ligand", "setting": "1 µM", "remaining binding": "1.8%"}
{"Structure (SMILES)": "CCN1CCN(Cc2ccc(C(=O)Nc3ccc(C)c(Oc4ccc5c(c4)CC(=O)N5)c3)cc2C(F)(F)F)CC1", "test": "binding, competition with immobilised ligand", "setting": "1 µM", "remaining binding": "95%"}
{"Structure (SMILES)": "c1cnn2ncc(-c3ccnc(N4CCC45COC5)n3)c2c1", "test": "binding", "setting": "1 µM", "remaining binding": "24%"}
{"Structure (SMILES)": "C[C@H](c1ccc(F)cc1)N(Cc1cccc(C(=O)O)c1)C(=O)c1cnc2ccccc2c1", "test": "cell-free assay, competition with immobilised ligand", "setting": "1 µM", "remaining binding": "86%"}
{"Structure (SMILES)": "O=C(c1ccc(Nc2ncc(Cl)c(-c3ccc(Cl)s3)n2)cc1)N1CCC(N2CCCC2)CC1", "test": "binding, competition with immobilised ligand", "setting": "1 µM", "remaining binding": "0.15%"}
{"Structure (SMILES)": "C[C@H]1CCN(c2nccc(-c3cnn4ncccc34)n2)C1", "test": "binding", "setting": "1 µM", "remaining binding": "56%"}
{"Structure (SMILES)": "COc1cc(-c2cn(C3CCc4ccccc4N(CC(F)(F)F)C3=O)nn2)ccc1-n1ccc(C)n1 (stereo not shown)", "test": "cell-free assay, competition with immobilised ligand", "setting": "1 µM", "remaining binding": "84%"}
{"Structure (SMILES)": "N[C@H]1CCN(c2nccc(-c3cnn4ncccc34)n2)C1", "test": "binding", "setting": "1 µM", "remaining binding": "88%"}
{"Structure (SMILES)": "COc1cnc(Nc2cccc(S(N)(=O)=O)c2)nc1N1CCN(c2ccccc2)C(=O)C1", "test": "binding, competition with immobilised ligand", "setting": "1 µM", "remaining binding": "86%"}
{"Structure (SMILES)": "CN(C)C(=O)Cn1cc(-c2nc(C3(c4ccc(-c5cnc(N)nc5)cc4)CC3)no2)cn1", "test": "cell-free assay, competition with immobilised ligand", "setting": "1 µM", "remaining binding": "100%"}
{"Structure (SMILES)": "CN(C)c1nccc(-c2cnn3ncccc23)n1", "test": "binding", "setting": "1 µM", "remaining binding": "39%"}
